We go through 20 compounds from ChEMBL document CHEMBL1131621, “Synthesis and activity of dipeptides, linked to targeting ligands, as specific NK cell enhancers” (1998).

Structures are written as SMILES. Calls of active or inactive are those of the source. The calls are words filed in the database; no cut-off is given here. Where a SMILES comes first, the peptide text is derived from it. [ ]: non-standard residue; d: D form.

Assay [1] is described as follows: In vitro Natural Killer cell activity (Activation of murine splenocyte NK cells by its ability to lyze YAC-1 target cells in chromium release assay) relative to interleukin 2 at 10E-4 to 10E-12 M conc; Range 21-40%. Type of assay: functional, Mus musculus. In a few lines:
(§1)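 Spleens from female C57BL/6 (H-2b) mice, 6–8 weeks old, homogenized in RPMI 1640 with 10% FCS and 2 mM L-glutamine. Mononuclear cells isolated on a Lympholyte M gradient (800g, 20 min), washed in PBS, viability checked by trypan blue. 5×10^5 splenocytes with compound incubated 4 h with 5×10^3 51Cr-labelled YAC-1 cells; % specific lysis from released chromium. Compounds tested at 10^-4–10^-12 M. Peak activity scored relative to IL 2 (100%) in 20% bands. Actives run 2–5 times, inactives once.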

Assay [2] in a line: In vitro Natural Killer cell activity (Activation of murine splenocyte NK cells by its ability to lyze YAC-1 target cells in chromium release assay) relative to interleukin 2 at 10E-4 to 10E-8 M conc; Range 21-40%. The class given is functional, Mus musculus. The method in brief: as §1
Assay [3] in a line: In vitro Natural Killer cell activity (Activation of murine splenocyte NK cells by its ability to lyze YAC-1 target cells in chromium release assay) relative to interleukin 2 at 10E-4 to 10E-12 M conc. The class given is functional, Mus musculus. The method in brief:
as §1

Assay [4] can be described thus: In vitro Natural Killer cell activity (Activation of murine splenocyte NK cells by its ability to lyze YAC-1 target cells in chromium release assay) relative to interleukin 2; Range 0-20%. Type of assay: functional, Mus musculus. The method in brief: as §1
Assay [5] in a line: In vitro Natural Killer cell activity (Activation of murine splenocyte NK cells by its ability to lyze YAC-1 target cells in chromium release assay) relative to interleukin 2 at 10E-4 to 10E-12 M conc; Range 41-60%. Type of assay: functional, Mus musculus. The method in brief: as §1
The species named for assay [6] is Mus musculus. In words: Peak or the range of peak activity relative to positive IL 2 control; Range 10e-12-10e-4. The class given is functional. In a few lines:
as §1

The species named for assay [7] is Mus musculus. In words: Peak or the range of peak activity relative to positive IL 2 control; Range 10e-8-10e-4. The class given is functional. The method in brief: as §1
Assay [8] is filed under the species Mus musculus. In words: The compound was tested in vitro for mixed lymphocyte reaction against murine splenocytes; No effect. The class given is functional.
For assay [9], the system named is Mus musculus. In words: Antimetastatic effect in lungs of C57BL/6 mice injected iv on day 0 with 250000 B16 melanoma cells and a dose of 0 mg/kg of compound in exp 1. The class given is functional, Lung. The method in brief:
(§2)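 Female C57BL/6 mice, 6–8 weeks old, given 2.5×10^5 B16F10 melanoma cells iv on day 0. Sacrifice on day 24; lungs fixed and surface tumour colonies counted. Mean ± SEM; n = 8 in exp 1, n = 4 in exp 2.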

The species named for assay [10] is Mus musculus. In words: The compound was tested in vitro for T cell proliferation (PHA, ConA) against murine splenocytes; No effect. The class given is functional.
The species entered for assay [11] is Mus musculus. In words: The compound was tested in vitro for respiratory burst against murine whole blood; No effect. The class given is functional.
In assay [12] the test system is Mus musculus. In words: Antimetastatic effect in lungs of C57BL/6 mice injected iv on day 0 with 250000 B16 melanoma cells and a dose of 25 mg/kg of compound in exp 1. The class given is functional, Lung. The method in brief:
as §2

In assay [13] the test system is Mus musculus. In words: Antimetastatic effect in lungs of C57BL/6 mice injected iv on day 0 with 250000 B16 melanoma cells and a dose of 25 mg/kg of compound in exp 2. The class given is functional, Lung. In a few lines: as §2
The species entered for assay [14] is Mus musculus. In words: Peak or the range of peak activity relative to positive IL 2 control; Range 10e-12-10e-7. Type of assay: functional. The method in brief: as §1
The species entered for assay [15] is Homo sapiens. In words: Iin vitro NK cell cytolytic activity (K 562 target) using human PBML; Range 81-100%. Type of assay: functional. The method in brief: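 PBML isolated from heparinized human blood by Ficoll-Hypaque density gradient centrifugation. For the NK assay (K562 targets), activity is scored relative to an IL 2 control.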
The species named for assay [16] is Homo sapiens. In words: The compound was tested in vitro for phagocytotic activity against human PBML; No effect. The class given is functional.
Assay [17] is described as follows: In vitro Natural Killer cell activity (Activation of murine splenocyte NK cells by its ability to lyze YAC-1 target cells in chromium release assay) relative to interleukin 2 at 10E-4 to […] conc; Range 101-120%. Type of assay: functional, Mus musculus. The method in brief:
as §1

The test system of assay [18] is Mus musculus. In words: Antimetastatic effect in lungs of C57BL/6 mice injected iv on day 0 with 250000 B16 melanoma cells and a dose of 50 mg/kg of compound in exp 2. The class given is functional, Lung. The method in brief:
as §2

For assay [19], the species on record is Homo sapiens. In words: The compound was tested in vitro for respiratory burst against human PBML; No effect. Type of assay: functional.
The species named for assay [20] is Mus musculus. In words: The compound was tested in vitro for B cell proliferation (PWM, LPS) against murine splenocytes; No effect. The class given is functional.
Assay [21] concerns Mus musculus. In words: Antimetastatic effect in lungs of C57BL/6 mice injected iv on day 0 with 250000 B16 melanoma cells and a dose of 0 mg/kg of compound in exp 2. The class given is functional, Lung. In a few lines: as §2
Assay [22] is filed under the species Mus musculus. In words: The compound was tested in vitro for phagocytotic activity against murine whole blood; No effect. The class given is functional.
For assay [23], the species on record is Mus musculus. In words: In vitro for cytotoxic T lymphocyte activity against murine splenocytes; Range 21-40% of IL 2. The class given is functional.
The nature of assay [24]: In vitro Natural Killer cell activity (Activation of murine splenocyte NK cells by its ability to lyze YAC-1 target cells in chromium release assay) relative to interleukin 2 at 10E-4 to 10E-12 M conc; Range 81-100%. Type of assay: functional, Mus musculus. The method in brief: as §1
Assay [25] is described as follows: In vitro Natural Killer cell activity (Activation of murine splenocyte NK cells by its ability to lyze YAC-1 target cells in chromium release assay) relative to interleukin 2 at 10E-4 to 10E-12 M conc; Range […]. Type of assay: functional, Mus musculus. The method in brief: as §1
Assay [26] is filed under the species Mus musculus. In words: Peak or the range of peak activity relative to positive IL 2 control; Range 10e-12-10e-6. The class given is functional. The method in brief: as §1
A short description of assay [27]: In vitro Natural Killer cell activity (Activation of murine splenocyte NK cells by its ability to lyze YAC-1 target cells in chromium release assay) relative to interleukin 2 at 10E-8 to 10E-12 M conc; Range 41-60%. The class given is functional, Mus musculus. The method in brief:
as §1

With `CC1OC(OCCCCCCNC(=O)[C@H](CCCCNC(=O)[C@H](CCC(N)=O)NC(=O)[C@@H](C)N)NC(=O)[C@H](CCC(N)=O)NC(=O)[C@@H](C)N)C(O)C(O)C1O` (stereo partly drawn), in assay [1], the Stimulation was determined as 21%.

In the case of `CC1OC(OCCCCCCCCCCCCNC(=O)[C@H](CCC(N)=O)NC(=O)[C@@H](C)N)C(O)C(O)C1O` (stereo partly drawn), in assay [2], the Stimulation was 21%.

In turn, `CC(C(=O)OCCCCCn1cnc2c(N(C)C)ncnc21)[C@H](C)CCCN=C(N)N` (stereo partly drawn) had a Stimulation in assay [3] of 0%.

Compound `CC1OC(OCCCCCCNC(=O)CC[C@H](NC(=O)[C@H](CCC(N)=O)NC(=O)[C@@H](C)N)C(=O)NCCCCCCOC2OC(C)C(O)C(O)C2O)C(O)C(O)C1O` (stereo partly drawn) registered a Stimulation in assay [4] of 0%.

As for `CC1OC(OCCCCCCNC(=O)[C@H](CCC(=O)O)NC(=O)[C@@H](C)N)C(O)C(O)C1O` (stereo partly drawn), in [5], the Stimulation stood at 41%. For the same compound, the Concentration in the assay filed under Mus musculus [6] was 10 pM.

In the case of `CC1OC(OCCCCCCNC(=O)[C@H](CC(N)=O)NC(=O)[C@@H](C)N)C(O)C(O)C1O` (stereo partly drawn), the Stimulation in assay [3] came to 0%.

`C[C@@H](N)C(=O)N[C@H]1CCC(=O)NC1=O`: in assay [3], the Stimulation is 0%.

`C[C@@H](N)C(=O)N[C@@H](CCC(N)=O)C(=O)O` (H-[dA]-Gln-OH) returned a Stimulation in assay [4] of 0%.

Compound `CC1OC(OCCCCCCNC(=O)[C@H](CCCN)NC(=O)[C@@H](C)N)C(O)C(O)C1O` (stereo partly drawn) had a Stimulation in [3] of 0%.

`CC1OC(OCCCCCCNC(=O)[C@@H](N)CCC(N)=O)C(O)C(O)C1O` (stereo partly drawn) came in with a Concentration in the assay listed under Mus musculus [7] of 100 nM. In assay [1], this compound registered a Stimulation of 21%.

As to `CC1OC(OCCCCCCNC(=O)[C@H](CCC(N)=O)NC(=O)[C@@H](C)N)C(O)C(O)C1O` (stereo partly drawn), the result in the assay listed under Mus musculus [8], in the assay filed under Mus musculus [10], in the assay listed under Mus musculus [11], in the assay listed under Homo sapiens [16], in the assay listed under Homo sapiens [19] and in the assay filed under Mus musculus [20] was inactive. Also, in the assay listed under Mus musculus [22], the outcome was inactive. In addition, the “No. of lung colonies” value with Mus musculus [9] turned out to be 142; with Mus musculus [12] it was 109; with Mus musculus [13], 86; with Mus musculus [18], 60; in the assay with Mus musculus [21] it was 101. In the assay filed under Mus musculus [14], this compound gave a Concentration of 10 pM. Further, the Activity in the assay filed under Homo sapiens [15] was found to be 81%; in the assay filed under Mus musculus [23], 21%. In assay [17], this compound registered a Stimulation of 101%.

As to `C[C@H](N)C(=O)N1CCC[C@H]1C(=O)NCCCCCCO`, in [4], the Stimulation stood at 0%.

For `C[C@@H](N)C(=O)N[C@@H](CCC(N)=O)C(=O)NCCCCCCO`, the Stimulation in [24] came out at 101%.

`CC(=O)N[C@@H](CCC(N)=O)C(=O)NCCCCCCOC1OC(C)C(O)C(O)C1O` (stereo partly drawn) had a Stimulation in assay [3] of 0%.

In the case of `CC1OC(OCCCCCCn2cnc3c(N(C)C)ncnc32)C(O)C(O)C1O` (stereo not drawn), in assay [25], the Stimulation is on record as 81%. In the assay listed under Mus musculus [26], this compound registered a Concentration of 10 pM.

As for `CC1OC(OCCCCCCNC(=O)CNC(=O)[C@@H](C)N)C(O)C(O)C1O` (stereo partly drawn), the Stimulation in assay [3] amounted to 0%.

With `C[C@@H](N)C(=O)N[C@@H](CCC(N)=O)C(=O)NCCCCCC(=O)O`, the Stimulation in assay [3] worked out at 0%.

`CC1OC(SCCCCCCNC(=O)[C@H](CCC(N)=O)NC(=O)[C@@H](C)N)C(O)C(O)C1O` (stereo partly drawn) yielded a Stimulation in [27] of 41%.

For `CN[C@H](C(=O)NCCCCCCOC1OC(C)C(O)C(O)C1O)c1ccc(C(=O)O)[nH]1` (stereo partly drawn), the Stimulation in assay [3] was determined as 0%.

Regarding `CC1OC(OCCCCCCNC(=O)[C@H](CCC(N)=O)NC(=O)CCN)C(O)C(O)C1O` (stereo partly drawn), in assay [4], the Stimulation is reported as 0%.
